Reference: ChEMBL document CHEMBL1909603, “Synthesis of novel N-(2-hydroxy-2-p-tolylethyl)-amide and N-(2-oxo-2-p-tolylethyl)-amide derivatives and their antidyslipidemic and antioxidant activity” (2011)

Columns and labels:
Format in all cases: functional
Rattus norvegicus [1] = experiment: Antihyperlipidemic activity in Charles Foster rat assessed as reduction of triton WR-1339-induced plasma triglyceride level at 100 mg/kg, po after 18 hrs; set-up: scale not given: the % may be the effect or the level left
In short: (§1)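 Male Charles Foster rats (100–150 g), six per group. Triton WR-1339 400 mg/kg ip with simultaneous oral dosing at 100 mg/kg, given as a gum acacia (0.2% w/v) suspension in water. Diet was withdrawn. Vehicle went to the control and triton groups. At 18 h, under thiopentone anaesthesia, retro-orbital blood was taken into EDTA and spun at 4 °C. Plasma diluted 1:3 in saline. TC, TG and PL measured by enzymatic kits. Mean SD.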

Rattus norvegicus [2] = experiment: Antihyperlipidemic activity in Charles Foster rat assessed as reduction of triton WR-1339-induced plasma protein level at 100 mg/kg, po after 18 hrs; set-up: scale not given: the % may be the effect or the level left
Rattus norvegicus [3] = experiment: Antihyperlipidemic activity in Charles Foster rat assessed as reduction of triton WR-1339-induced plasma post heparin lipolytic activity assessed per mL of plasma at 100 mg/kg, po after 18 hrs; set-up: scale not given: the % may be the effect or the level left
In short: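 Male Charles Foster rats (100–150 g), six per group. Triton WR-1339 400 mg/kg ip together with an oral 100 mg/kg dose in gum acacia suspension. Diet was withdrawn and vehicle controls were included. At 18 h, EDTA plasma was taken from retro-orbital blood. Post-heparin lipolytic activity was measured spectrophotometrically as nmol free fatty acid formed/h/ml plasma. Mean SD.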

Rattus norvegicus [4] = experiment: Antihyperlipidemic activity in Charles Foster rat assessed as reduction of triton WR-1339-induced plasma phospholipid level at 100 mg/kg, po after 18 hrs; set-up: scale not given: the % may be the effect or the level left; in short: as §1
Rattus norvegicus [5] = experiment: Antihyperlipidemic activity in Charles Foster rat assessed as reduction of triton WR-1339-induced plasma total cholesterol level at 100 mg/kg, po after 18 hrs; set-up: scale not given: the % may be the effect or the level left; in short: as §1
[6] = Antioxidant activity against microsomal lipid peroxidation assessed as malondialdehyde formation at 200 mg/ml after 90 mins by thiobarbituric acid method
[7] = Antioxidant activity assessed as xanthine-xanthine oxidase generated superoxide anion scavenging at 200 mg/ml after 30 mins by NBT reduction assay
In short: (§2)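 Enzymic superoxide generation with xanthine, xanthine oxidase (0.04 U) and nitroblue tetrazolium in 100 mM phosphate buffer pH 8.2, with or without sample. Incubated at 37 °C for 30 min, then stopped with glacial acetic acid. Formazan read at 560 nm. Percent inhibition calculated using ε 7.2 × 10³ M/cm.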

[8] = Antioxidant activity assessed as hydroxyl radical scavenging activity by measuring malondialdehyde formation at 200 mg/ml after 90 mins by thiobarbituric acid method
In short: (§3)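 Non-enzymic hydroxyl radical generation: deoxyribose 2.8 mM, FeSO4 2 mM, sodium ascorbate 2.0 mM and H2O2 2.8 mM in 50 mM KH2PO4 pH 7.4, with or without sample. Incubated at 37 °C for 90 min alongside reference samples and reagent blanks. MDA measured spectrophotometrically by the thiobarbituric acid method.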

[9] = Antioxidant activity assessed as xanthine-xanthine oxidase generated superoxide anion scavenging at 100 mg/ml after 30 mins by NBT reduction assay; in short: as §2
[10] = Antioxidant activity assessed as hydroxyl radical scavenging activity by measuring malondialdehyde formation at 100 mg/ml after 90 mins by thiobarbituric acid method; in short: as §3
[11] = Antioxidant activity against microsomal lipid peroxidation assessed as malondialdehyde formation at 100 mg/ml after 90 mins by thiobarbituric acid method

SMILES | Activity (Rattus norvegicus [1]) [%] | Activity (Rattus norvegicus [2]) [%] | Activity (Rattus norvegicus [3]) [%] | Activity (Rattus norvegicus [4]) [%] | Activity (Rattus norvegicus [5]) [%] | Activity [6] [%] | Activity [7] [%] | Activity [8] [%] | Activity [9] [%] | Activity [10] [%] | Activity [11] [%]
Cc1ccc(C)c(OCCCC(C)(C)C(=O)O)c1 [GEMFIBROZIL] | 31 | 31 | 23 | 36 | 33 |  |  |  |  |  | 
Cc1ccc(C(=O)CNC(=O)/C=C/c2ccc(Cl)c(Cl)c2)cc1 | 12 | 13 | 6 | 12 | 12 |  |  |  |  |  | 
Cc1ccc(C(=O)CNC(=O)CCc2cccnc2)cc1 | 22 | 21 | 20 | 24 | 24 | 29 | 31 | 33 | 24 | 19 | 19
Cc1ccc(C(O)CNC(=O)/C=C/c2ccc(Cl)c(Cl)c2)cc1 (racemic) | 14 | 15 | 14 | 13 | 16 |  |  |  |  |  | 
Cc1ccc(C(=O)CNC(=O)c2cccnc2)cc1 | 2 | 4 | 6 | 6 | 4 |  |  |  |  |  | 
Cc1ccc(C(=O)CNC(=O)/C=C/c2ccc(O)cc2)cc1 | 21 | 20 | 19 | 23 | 22 | 29 | 31 | 29 | 17 | 17 | 22
Cc1ccc(C(O)CNC(=O)/C=C/c2ccccc2O)cc1 (mixture of isomers) | 9 | 8 | 5 | 7 | 8 |  |  |  |  |  | 
Cc1ccc(C(=O)CNC(=O)Cc2ccc(F)cc2)cc1 | 11 | 19 | 6 | 15 | 14 |  |  |  |  |  | 
Cc1ccc(C(O)CNC(=O)Cc2cccnc2)cc1 (racemic) | 25 | 23 | 19 | 22 | 23 | 29 | 31 | 29 | 17 | 17 | 22
Cc1ccc(C(=O)CNC(=O)/C=C/c2ccc(OS(=O)(=O)c3ccc(C)cc3)cc2)cc1 | 4 | 6 | 7 | 9 | 7 |  |  |  |  |  | 
COc1cc(/C=C/C(=O)NCC(=O)c2ccc(C)cc2)ccc1O | 10 | 10 | 13 | 6 | 5 |  |  |  |  |  | 
Cc1ccc(C(O)CNC(=O)c2ccc(Cl)c([N+](=O)[O-])c2)cc1 (racemic) | 11 | 11 | 8 | 7 | 5 |  |  |  |  |  | 
Cc1ccc(C(=O)CNC(=O)Cc2cccnc2)cc1 | 5 | 7 | 8 | 7 | 7 |  |  |  |  |  | 
Cc1ccc(C(=O)CNC(=O)/C=C/c2ccccc2O)cc1 | 9 | 8 | 10 | 10 | 11 |  |  |  |  |  | 
OC[C@@H](O)[C@@H](O)[C@H](O)[C@H](O)CO |  |  |  |  |  |  |  | 45 |  |  | 
Cc1c(C)c2c(c(C)c1O)CC[C@@](C)(CCC[C@H](C)CCC[C@H](C)CCCC(C)C)O2 |  |  |  |  |  | 63 |  |  |  |  | 
COc1ccc(CC(=O)NCC(=O)c2ccc(C)cc2)cc1OC | 12 | 14 | 12 | 14 | 10 |  |  |  |  |  | 
Cc1ccc(C(=O)CNC(=O)c2ccc(Cl)c([N+](=O)[O-])c2)cc1 | 9 | 9 | 8 | 5 | 4 |  |  |  |  |  | 
COc1ccc([C@@H](O)CNC(=O)/C=C/c2ccccc2)cc1 [AEGELINE] | 22 | 24 | 14 | 23 | 24 |  | 25 | 22 | 19 | 18 | 
Oc1ncnc2[nH]ncc12 |  |  |  |  |  |  | 69 |  |  |  | 
COc1cc(/C=C/C(=O)NCC(O)c2ccc(C)cc2)ccc1O (mixture of isomers) | 23 | 21 | 21 | 22 | 24 | 23 | 32 | 27 | 21 | 18 | 19
Cc1ccc(C(O)CNC(=O)/C=C/c2ccc(O)cc2)cc1 (mixture of isomers) | 9 | 8 | 7 | 9 | 7 |  |  |  |  |  | 
